Results reported in ChEMBL document CHEMBL1151693, “Design, synthesis, and pharmacological evaluation of N-bicyclo-5-chloro-1H-indole-2-carboxamide derivatives as potent glycogen phosphorylase inhibitors” (Bioorg Med Chem, 2008).

Legend:
[1] = Oral bioavailability in Sprague-Dawley rat at 3 mg/kg; type: ADME, organism-based; settings: in vivo
In short: (§1)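 Pharmacokinetics were determined in male SD rats after intravenous or oral administration.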

[2] = system: Mus musculus; assay: Hypoglycemic activity in db/db mouse assessed as reduction of plasma glucose at 3 mg/kg, po after 2 hrs relative to control; type: functional; parameters: scale not given: the % may be the effect or the level left
In short: (§2)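 Diabetic db/db mice were dosed orally. Plasma glucose was measured 2 h post-dose in drug-treated and vehicle-treated control animals. Activity is the percent decrease in plasma glucose versus the vehicle controls. Significance versus control was tested by Dunnett's test or Student's t-test.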

[3] = AUC (0 to infinity) in Sprague-Dawley rat at 3 mg/kg, po; type: ADME, organism-based; parameters: time infinity, dose 3 mg/kg, route oral; settings: plasma; in short: as §1
[4] = Half life in Sprague-Dawley rat at 1 mg/kg, iv; type: ADME, organism-based; parameters: dose 1 mg/kg, route intravenous; settings: in vivo; in short: as §1
[5] = Total clearance in Sprague-Dawley rat at 1 mg/kg, iv; type: ADME, organism-based; parameters: dose 1 mg/kg, route intravenous; settings: in vivo; in short: as §1
[6] = system: Mus musculus; assay: Hypoglycemic activity in db/db mouse assessed as reduction of plasma glucose at 10 mg/kg, po after 2 hrs relative to control; type: functional; parameters: scale not given: the % may be the effect or the level left; in short: as §2
[7] = target: T1, Glycogen phosphorylase, liver form (Homo sapiens, UniProt P06737); assay: Inhibition of active form of human liver glycogen phosphorylase
T1 sequence (P06737 whole entry): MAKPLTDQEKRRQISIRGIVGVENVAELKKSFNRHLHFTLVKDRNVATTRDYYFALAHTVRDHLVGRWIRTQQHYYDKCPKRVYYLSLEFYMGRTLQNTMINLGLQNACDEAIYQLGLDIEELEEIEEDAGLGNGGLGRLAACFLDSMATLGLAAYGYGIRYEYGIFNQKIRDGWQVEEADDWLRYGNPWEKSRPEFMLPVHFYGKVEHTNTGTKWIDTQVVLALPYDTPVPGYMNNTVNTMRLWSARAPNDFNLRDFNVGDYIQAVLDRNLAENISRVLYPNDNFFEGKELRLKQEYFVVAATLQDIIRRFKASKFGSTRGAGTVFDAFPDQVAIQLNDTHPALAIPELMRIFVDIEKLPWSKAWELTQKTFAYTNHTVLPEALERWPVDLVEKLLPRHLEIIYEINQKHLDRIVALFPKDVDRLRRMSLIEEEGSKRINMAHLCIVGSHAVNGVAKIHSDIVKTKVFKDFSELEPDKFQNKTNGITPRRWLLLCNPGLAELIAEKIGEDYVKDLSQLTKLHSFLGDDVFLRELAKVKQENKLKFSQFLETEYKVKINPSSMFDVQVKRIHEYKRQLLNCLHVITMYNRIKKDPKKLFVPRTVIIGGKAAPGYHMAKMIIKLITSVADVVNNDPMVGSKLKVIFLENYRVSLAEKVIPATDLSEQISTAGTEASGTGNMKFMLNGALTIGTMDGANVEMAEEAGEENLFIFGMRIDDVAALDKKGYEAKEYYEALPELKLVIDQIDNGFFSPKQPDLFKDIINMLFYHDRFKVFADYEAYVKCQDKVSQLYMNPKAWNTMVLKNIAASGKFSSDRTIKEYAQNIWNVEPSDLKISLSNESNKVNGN

[8] = Tmax in Sprague-Dawley rat at 3 mg/kg, po; type: ADME, organism-based; parameters: dose 3 mg/kg, route oral; settings: in vivo; in short: as §1
[9] = system: Hepatocyte; assay: Inhibition of glucagon-induced glucose output in cultured rat primary hepatocytes; type: functional, cell-based
[10] = AUC (0 to infinity) in Sprague-Dawley rat at 1 mg/kg, iv; type: ADME, organism-based; parameters: time infinity, dose 1 mg/kg, route intravenous; settings: plasma; in short: as §1
[11] = Volume of distribution in Sprague-Dawley rat at 1 mg/kg, iv; type: ADME, organism-based; parameters: dose 1 mg/kg, route intravenous; settings: in vivo; in short: as §1
[12] = Cmax in Sprague-Dawley rat at 3 mg/kg, po; type: ADME, organism-based; parameters: dose 3 mg/kg, route oral; settings: in vivo; in short: as §1
[13] = system: Mus musculus; assay: Hypoglycemic activity in db/db mouse assessed as reduction of plasma glucose at 30 mg/kg, po after 2 hrs relative to control; type: functional; parameters: scale not given: the % may be the effect or the level left; in short: as §2

`O=C(Nc1c(F)cc2c(c1F)CCC(F)(F)[C@@H]2O)c1cc2cc(Cl)ccc2[nH]1` gave a bioavailability [1] of 100%, an Activity [2] of 14% and an AUC(0-inf) [3] of 2780 ng·h/mL. It also gave a half-life [4] of 720 min, a clearance [5] of 17.9 mL/min/kg and an Activity [6] of 26%. It also gave an IC50 [7] of 20 nM, a Tmax [8] of 30 min and an IC50 [9] of 690 nM. It also gave an AUC(0-inf) [10] of 930 ng·h/mL, a Vd [11] of 18.1 L/kg and a Cmax [12] of 785 ng/mL.
Work on `CC1(C)CCc2cc(NC(=O)c3cc4cc(Cl)ccc4[nH]3)ccc2C1O` (configuration not stated) yielded an IC50 [7] greater than 10000 nM.
For `O=C(Nc1ccc2c(c1F)CCC(F)(F)C2O)c1cc2cc(Cl)ccc2[nH]1` (configuration not stated), the IC50 [7] was 48 nM.
`O=C(N[C@@H](Cc1ccc(F)cc1)C(=O)N1CCC(O)CC1)c1cc2cc(Cl)ccc2[nH]1` showed an Activity [13] of 24%.
With `O=C(Nc1c(F)cc2c(c1F)CCC(F)(F)[C@H]2O)c1cc2cc(Cl)ccc2[nH]1` the IC50 [7] was 160 nM.
`O=C(Nc1c(F)cc2c(c1F)CCC(F)(F)C2O)c1cc2cc(Cl)ccc2[nH]1` (configuration not stated) showed an IC50 [7] of 36 nM.
